According to PubChem BioAssay:
Active and inactive are the calls of the source.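 The calls were made as follows, unless noted: active = viability at or under a set limit in both replicates, limit being median viability minus 3 SD (cut at about 48% in these data, passing the limit was not always enough); inconclusive = at or under the limit in just one replicate; inactive = at or above the limit in both replicates.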

Assays:
[1] = Her2 expression decrease, cell viability multiplex – SKBR3 breast tumor cells, AlphaScreen, ATP viability, primary screen (AID 461;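 active = Her2 level under about 52% in both replicate screens, with viability over 70% of control, limit read from the data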;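 as to Her2 level: lower value means less Her2 protein in the cells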;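 as to viability: percent of carrier control wells set as 100% viability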); details: SKBR3 Her2 protein level, 18-24 h, measured here: SKBR3 viability, ATP luminescence, at 10 µM
[2] = target: Receptor tyrosine-protein kinase erbB-2 (Homo sapiens) (UniProt P04626); test: as above; details: 18-24 h, at 10 µM, stronger effect = lower value
Chain of Receptor tyrosine-protein kinase erbB-2 (Homo sapiens) (P04626 whole entry, looked up): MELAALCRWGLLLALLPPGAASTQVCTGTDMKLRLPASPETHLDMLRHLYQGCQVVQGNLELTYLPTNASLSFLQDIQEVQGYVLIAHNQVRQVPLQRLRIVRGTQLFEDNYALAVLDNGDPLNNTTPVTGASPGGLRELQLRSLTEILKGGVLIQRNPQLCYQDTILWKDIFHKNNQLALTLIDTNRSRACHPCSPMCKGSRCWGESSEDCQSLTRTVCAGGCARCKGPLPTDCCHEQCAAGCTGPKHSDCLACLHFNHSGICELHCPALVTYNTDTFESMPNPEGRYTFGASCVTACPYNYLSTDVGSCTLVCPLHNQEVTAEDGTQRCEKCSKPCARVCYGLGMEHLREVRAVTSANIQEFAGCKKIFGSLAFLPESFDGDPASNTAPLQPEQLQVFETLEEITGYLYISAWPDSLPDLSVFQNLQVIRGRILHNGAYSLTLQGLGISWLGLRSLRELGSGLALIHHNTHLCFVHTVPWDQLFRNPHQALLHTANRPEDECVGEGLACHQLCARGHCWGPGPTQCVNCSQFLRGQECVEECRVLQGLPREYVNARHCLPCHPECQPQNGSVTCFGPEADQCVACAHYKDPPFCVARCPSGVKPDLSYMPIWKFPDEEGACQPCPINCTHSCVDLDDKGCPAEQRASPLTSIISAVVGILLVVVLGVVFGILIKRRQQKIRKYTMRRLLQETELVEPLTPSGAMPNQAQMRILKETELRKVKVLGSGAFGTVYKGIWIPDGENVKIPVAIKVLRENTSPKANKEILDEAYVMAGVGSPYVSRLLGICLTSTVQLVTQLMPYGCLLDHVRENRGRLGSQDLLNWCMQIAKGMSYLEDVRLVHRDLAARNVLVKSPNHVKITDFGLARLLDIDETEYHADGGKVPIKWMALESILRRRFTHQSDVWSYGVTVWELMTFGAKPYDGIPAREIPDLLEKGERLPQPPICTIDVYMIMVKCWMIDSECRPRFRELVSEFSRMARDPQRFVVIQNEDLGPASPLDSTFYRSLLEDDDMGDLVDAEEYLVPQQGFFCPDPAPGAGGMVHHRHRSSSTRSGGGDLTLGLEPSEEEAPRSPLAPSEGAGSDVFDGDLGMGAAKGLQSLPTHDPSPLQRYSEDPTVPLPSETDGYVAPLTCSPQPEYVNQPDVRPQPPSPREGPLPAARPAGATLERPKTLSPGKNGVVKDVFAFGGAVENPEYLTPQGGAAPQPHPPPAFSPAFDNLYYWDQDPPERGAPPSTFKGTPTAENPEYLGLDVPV

[3] = reduced viability of SK-BR-3 breast cancer cells – cell-based, 24 h, human, pilot screen (AID 572;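 active = viability at or below 10% of carrier control in both of two separate runs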;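 also: compound exposure lasted between 18 and 24 h rather than exactly 24 h; 100% = carrier-treated control wells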); details: SK-BR-3 viability, CellTiter-Glo luminescence, at 10 µM, stronger effect = lower value
[4] = HUVEC growth inhibition – cell-based, human, primary screen (AID 575;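 active = viability at or below 30% in both replicate assays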;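 also: 100% = median of untreated cell wells with 0.1% DMSO on each plate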); details: HUVEC proliferation, CellTiter-Glo luminescence, 72 h; at 10 µM; stronger effect = lower value
How it was run: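 Test system: HUVEC primary cells. Quantity: 1250 endothelial cells in each well. Dosing: single-point 10 µM, DMSO 0.1% final. Incubation: 72 h treatment at 37 °C. Measured by: CTG luminescence. Control set: DMSO cell controls and MePR drug controls. Plate: collagen-coated 384-well format.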

[5] = H69AR cell proliferation blockers – human, duplicate replicates, primary screen (AID 580); details: H69AR lung tumor cells viability, ATP luminescence, 72 h; at 10 µM; stronger effect = lower value;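 also: 100% = mean luminescence of untreated wells and 0% = no signal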
[6] = MRP1 drug-resistance reversers in H69AR cells – cell-based, doxorubicin co-treatment, pilot screen (AID 601;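 active = viability loss from added drug above about 55%, and viability with drug at most 40%, in both replicates, limit read from the data, passing the limit was not always enough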); details: CellTiter-Glo, 72 h, at 10 µM; for differential viability (reversal): stronger effect = higher value
[7] = yeast transport mutant growth inhibition pilot in 384-well plates, post-Golgi transport modulator project (AID 636; in the data active = inhibition above about 31%); details: absorbance 615 nm, about 18 h, stronger effect = higher value
[8] = growth suppression of yeast trafficking mutant, preliminary HTS, modulators of trafficking downstream of Golgi apparatus project, 1536-format plate, OD 615 nm (AID 637; in the data active = inhibition above about 30%); details: yeast transport mutant growth, absorbance 615 nm, 18 h; stronger effect = higher value
[9] = H69AR cells + 2 uM doxorubicin, measured here: viability with 2 uM doxorubicin, stronger effect = lower value
[10] = H69AR cells, compound alone cytotoxicity

SMILES | viability [1] [%] | Her2 level [2] | viability [3] | viability [4] | viability [5] | differential viability (reversal) ([6]; H69AR cells + 2 uM doxorubicin) | viability [6, 9] [%] | viability [6, 10] [%] | inhibition [7] | inhibition [8]
O=C(c1ccc(Cl)c(F)c1F)N1CCCC1 | 88.5 | 106% (inactive) | 88.5% (inactive) | 98.4% (inactive) | 102% (inactive) | 11.3% (inactive) | 90.7 | 102 | -1.67% (inactive) | -10.2% (inactive)
Cc1cccc(-c2c3c(=O)n(C)c(=O)n(C)c3cn2-c2ccc(O)cc2)c1 | 102 | 80% (inactive) | 102% (inactive) | 108% (inactive) | 86.6% (inactive) | -6.51% (inactive) | 93.1 | 86.6 | -3.11% (inactive) | -2.38% (inactive)
CC(=O)NC(=O)NC1CSCC1OC(C)=O (stereo not given) | 112 | 89% (inactive) | 112% (inactive) | 106% (inactive) | 92.8% (inactive) | 5.96% (inactive) | 86.9 | 92.8 | -6.53% (inactive) | 0.48% (inactive)
O=C(O)CCN1C(=O)c2ccccc2C1=O | 99 | 91% (inactive) | 99% (inactive) | 112% (inactive) | 97.5% (inactive) | -1.81% (inactive) | 99.4 | 97.5 | -2.24% (inactive) | 2.79% (inactive)
Cc1ccccc1-n1nnnc1SCC(=O)Nc1ccc(S(=O)(=O)N2CCCC2)cc1 | 70.5 | 100% (inactive) | 70.5% (inactive) | 94.6% (inactive) | 85% (inactive) | -2.96% (inactive) | 88 | 85 | 0.53% (inactive) | 2.1% (inactive)
CSCCC(NC(=O)c1occc1C)C(=O)O (stereo not given) | 93.5 | 94.5% (inactive) | 93.5% (inactive) | 103% (inactive) | 103% (inactive) | 12.8% (inactive) | 89.8 | 103 | -2.63% (inactive) | 2.83% (inactive)
O=C1CSC(=Nc2ccc(O)cc2)N1c1ccc(O)cc1 | 93 | 89.5% (inactive) | 93% (inactive) | 89.2% (inactive) | 91.4% (inactive) | 9.79% (inactive) | 81.6 | 91.4 | -7.07% (inactive) | -1.64% (inactive)
O=C(O)CCC(=O)c1c[nH]c2ccccc12 | 88 | 114% (inactive) | 88% (inactive) | 88.4% (inactive) | 95.6% (inactive) | -5.4% (inactive) | 101 | 95.6 | 1.47% (inactive) | -4.76% (inactive)
CN1C(=O)C2(NCCc3c2[nH]c2ccccc32)c2ccccc21 (stereo not given) | 114 | 100% (inactive) | 114% (inactive) | 86.8% (inactive) | 109% (inactive) | 12.9% (inactive) | 96 | 109 | -3.82% (inactive) | 6.07% (inactive)
COCCn1c(SCC(=O)Nc2cccc(OC)c2)nnc1-c1ccc(Cl)cc1 | 98.5 | 71.5% (inactive) | 98.5% (inactive) | 97% (inactive) | 84.1% (inactive) | -5.18% (inactive) | 89.3 | 84.1 | -6.4% (inactive) | 0.98% (inactive)
CCN(CCCNC(=O)CCNC(=O)Cn1ccc2ccccc2c1=O)c1ccccc1 | 97.5 | 87.5% (inactive) | 97.5% (inactive) | 109% (inactive) | 98.3% (inactive) | 11.8% (inactive) | 86.5 | 98.3 | -5.47% (inactive) | -2.86% (inactive)
C=CCn1c(=O)[nH]c2cc(C(=O)N3CCN(c4cc(C)ccc4C)CC3)ccc2c1=O | 81.5 | 79.5% (inactive) | 81.5% (inactive) | 71.7% (inactive) | 41.3% (active) | 7.67% (inactive) | 33.6 | 41.3 | -6.76% (inactive) | -0.83% (inactive)
CN(C)/C=N/c1ncnc2c1cnn2-c1ccc(C(F)(F)F)cn1 | 108 | 100% (inactive) | 108% (inactive) | 104% (inactive) | 81.8% (inactive) | -0.51% (inactive) | 82.3 | 81.8 | -4.42% (inactive) | -4.29% (inactive)
CSc1ccc(S(=O)(=O)Nc2cccc(F)c2)cc1 | 96 | 76% (inactive) | 96% (inactive) | 97.7% (inactive) | 97.3% (inactive) | -0.325% (inactive) | 97.6 | 97.3 | -5.26% (inactive) | -5.33% (inactive)
